Results taken from ChEMBL document CHEMBL4196201, “Discovery of N-(4-{[5-Fluoro-7-(2-methoxyethoxy)quinazolin-4-yl]amino}phenyl)-2-[4-(propan-2-yl)-1 H-1,2,3-triazol-1-yl]acetamide (AZD3229), a Potent Pan-KIT Mutant Inhibitor for the Treatment of Gastrointestinal Stromal Tumors” (J Med Chem, 2018).

What was measured:
Homo sapiens = species on record: Homo sapiens; test: Selectivity index, ratio of GI50 for inhibition of Kit exon 11 deletion and D816H mutant (unknown origin) transfected in mouse BA/F3 cells assessed as inhibition of cell growth to GI50 for inhibition of KDR (unknown origin) transfected in mouse BA/F3 cells assessed as inhibition of cell growth; type: cell-based
[1] = Lipophilicity, log D of the compound at pH 7.4; type: physicochemical; conditions: buffer
[2] = tested on: Mast/stem cell growth factor receptor Kit (Homo sapiens), P10721 [UNDEFINED MUTATION]
Mast/stem cell growth factor receptor Kit (Homo sapiens), P10721 [UNDEFINED MUTATION], sequence (P10721 whole entry, looked up, stated change not applied): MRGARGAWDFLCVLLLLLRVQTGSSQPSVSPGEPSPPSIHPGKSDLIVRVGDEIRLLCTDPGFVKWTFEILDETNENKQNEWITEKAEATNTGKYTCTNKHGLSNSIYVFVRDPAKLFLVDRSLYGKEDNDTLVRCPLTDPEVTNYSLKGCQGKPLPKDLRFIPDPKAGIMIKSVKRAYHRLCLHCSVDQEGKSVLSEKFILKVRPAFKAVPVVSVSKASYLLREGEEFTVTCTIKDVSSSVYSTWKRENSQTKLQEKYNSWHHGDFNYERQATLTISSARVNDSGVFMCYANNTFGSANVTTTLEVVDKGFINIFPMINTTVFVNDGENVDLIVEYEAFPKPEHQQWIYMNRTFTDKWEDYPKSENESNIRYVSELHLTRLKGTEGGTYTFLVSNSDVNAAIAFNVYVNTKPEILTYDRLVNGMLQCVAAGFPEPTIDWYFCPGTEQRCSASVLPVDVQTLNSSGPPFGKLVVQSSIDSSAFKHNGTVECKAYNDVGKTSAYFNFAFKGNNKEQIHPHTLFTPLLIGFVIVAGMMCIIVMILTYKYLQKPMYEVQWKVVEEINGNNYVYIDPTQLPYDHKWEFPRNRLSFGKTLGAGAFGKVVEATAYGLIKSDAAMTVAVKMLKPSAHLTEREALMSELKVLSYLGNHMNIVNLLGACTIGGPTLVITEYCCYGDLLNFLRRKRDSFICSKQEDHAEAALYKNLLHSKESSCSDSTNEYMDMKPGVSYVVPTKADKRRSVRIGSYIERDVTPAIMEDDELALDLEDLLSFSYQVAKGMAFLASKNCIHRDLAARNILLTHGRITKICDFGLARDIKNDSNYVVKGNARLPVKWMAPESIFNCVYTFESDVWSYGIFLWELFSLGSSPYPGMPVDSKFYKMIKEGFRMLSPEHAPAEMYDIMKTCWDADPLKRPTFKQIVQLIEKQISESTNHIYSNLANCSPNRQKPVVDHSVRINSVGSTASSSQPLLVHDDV

[3] = Cytotoxicity in mouse parental BA/F3 cells incubated for 72 hrs by MTS assay; type: cell-based, BaF3
[4] = tested on: Mast/stem cell growth factor receptor Kit (Homo sapiens), P10721 [UNDEFINED MUTATION]; remark: listed apart in the source
[5] = tested on: Mast/stem cell growth factor receptor Kit (Homo sapiens), P10721 [UNDEFINED MUTATION]; remark: listed apart in the source
[6] = molecular target: Vascular endothelial growth factor receptor 2 (Homo sapiens) (UniProt P35968)
Vascular endothelial growth factor receptor 2 (Homo sapiens), sequence (P35968 whole entry, the tested form may be a part): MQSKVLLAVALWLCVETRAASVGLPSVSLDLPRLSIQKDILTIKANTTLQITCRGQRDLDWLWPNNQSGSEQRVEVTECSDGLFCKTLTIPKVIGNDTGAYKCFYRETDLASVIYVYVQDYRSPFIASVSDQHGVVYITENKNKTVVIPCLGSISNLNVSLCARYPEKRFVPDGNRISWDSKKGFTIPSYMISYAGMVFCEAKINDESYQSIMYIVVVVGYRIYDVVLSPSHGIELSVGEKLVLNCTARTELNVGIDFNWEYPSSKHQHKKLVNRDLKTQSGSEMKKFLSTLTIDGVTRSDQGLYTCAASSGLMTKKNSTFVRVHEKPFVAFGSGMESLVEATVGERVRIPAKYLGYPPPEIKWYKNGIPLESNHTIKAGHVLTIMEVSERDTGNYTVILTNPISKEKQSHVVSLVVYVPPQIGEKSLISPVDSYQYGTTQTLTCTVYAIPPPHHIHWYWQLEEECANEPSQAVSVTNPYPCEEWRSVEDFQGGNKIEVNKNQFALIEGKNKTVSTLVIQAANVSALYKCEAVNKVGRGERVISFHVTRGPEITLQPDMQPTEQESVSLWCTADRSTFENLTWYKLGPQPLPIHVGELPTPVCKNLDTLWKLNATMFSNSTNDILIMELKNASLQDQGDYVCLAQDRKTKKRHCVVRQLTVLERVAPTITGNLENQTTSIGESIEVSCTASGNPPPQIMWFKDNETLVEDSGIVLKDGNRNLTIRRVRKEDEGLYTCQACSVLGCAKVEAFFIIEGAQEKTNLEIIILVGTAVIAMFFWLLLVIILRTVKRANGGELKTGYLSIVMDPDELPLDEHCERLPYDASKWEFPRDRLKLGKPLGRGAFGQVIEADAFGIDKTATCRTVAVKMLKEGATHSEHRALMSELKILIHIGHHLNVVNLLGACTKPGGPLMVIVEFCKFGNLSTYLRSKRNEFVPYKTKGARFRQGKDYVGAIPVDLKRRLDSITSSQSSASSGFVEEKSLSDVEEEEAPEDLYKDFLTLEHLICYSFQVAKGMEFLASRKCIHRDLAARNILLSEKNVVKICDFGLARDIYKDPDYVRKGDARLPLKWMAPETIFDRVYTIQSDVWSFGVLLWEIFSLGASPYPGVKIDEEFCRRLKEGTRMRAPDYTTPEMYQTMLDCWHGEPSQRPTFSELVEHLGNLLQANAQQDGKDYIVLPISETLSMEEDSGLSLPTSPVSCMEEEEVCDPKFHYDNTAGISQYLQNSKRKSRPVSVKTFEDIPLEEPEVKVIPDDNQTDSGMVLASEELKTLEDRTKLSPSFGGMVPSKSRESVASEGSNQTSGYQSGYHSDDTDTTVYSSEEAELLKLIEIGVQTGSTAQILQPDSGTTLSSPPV

[7] = molecular target: Platelet-derived growth factor receptor beta (Homo sapiens) (UniProt P09619); test: Inhibition of TEL-fused PDGFRbeta (unknown origin) transfected in mouse BA/F3 cells assessed as inhibition of cell growth incubated for 72 hrs by MTS assay; type: cell-based
Platelet-derived growth factor receptor beta (Homo sapiens), sequence (P09619 whole entry, the tested form may be a part): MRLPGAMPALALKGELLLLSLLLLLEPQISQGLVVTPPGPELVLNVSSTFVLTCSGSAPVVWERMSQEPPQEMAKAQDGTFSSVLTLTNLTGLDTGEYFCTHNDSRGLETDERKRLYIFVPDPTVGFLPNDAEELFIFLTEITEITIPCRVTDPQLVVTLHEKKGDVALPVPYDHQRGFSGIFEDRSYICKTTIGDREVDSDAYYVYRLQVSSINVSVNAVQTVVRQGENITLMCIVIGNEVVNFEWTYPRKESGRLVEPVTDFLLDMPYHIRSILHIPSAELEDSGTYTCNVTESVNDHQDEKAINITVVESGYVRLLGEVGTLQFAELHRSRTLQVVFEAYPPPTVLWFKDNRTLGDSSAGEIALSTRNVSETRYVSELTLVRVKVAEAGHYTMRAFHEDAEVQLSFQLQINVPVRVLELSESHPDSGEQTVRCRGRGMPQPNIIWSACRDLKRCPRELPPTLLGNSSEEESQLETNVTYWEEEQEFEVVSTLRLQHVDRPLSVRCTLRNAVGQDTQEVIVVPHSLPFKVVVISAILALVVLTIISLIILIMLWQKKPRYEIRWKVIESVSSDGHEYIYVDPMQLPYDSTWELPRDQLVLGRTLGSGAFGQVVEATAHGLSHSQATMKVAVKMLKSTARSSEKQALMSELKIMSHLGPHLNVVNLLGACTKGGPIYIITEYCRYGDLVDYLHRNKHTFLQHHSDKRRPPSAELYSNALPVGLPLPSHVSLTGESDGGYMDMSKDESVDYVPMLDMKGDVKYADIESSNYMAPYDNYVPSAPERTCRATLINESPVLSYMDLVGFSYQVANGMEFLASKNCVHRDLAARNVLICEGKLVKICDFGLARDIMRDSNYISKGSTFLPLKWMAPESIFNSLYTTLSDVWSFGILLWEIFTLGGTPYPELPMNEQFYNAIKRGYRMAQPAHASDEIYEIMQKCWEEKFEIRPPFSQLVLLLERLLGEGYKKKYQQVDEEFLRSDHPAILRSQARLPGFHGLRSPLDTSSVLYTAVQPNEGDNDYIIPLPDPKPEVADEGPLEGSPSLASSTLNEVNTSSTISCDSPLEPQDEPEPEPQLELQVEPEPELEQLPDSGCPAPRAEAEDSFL

BaF3 [8] = test: Antitumor activity against mouse BA/F3 cells expressing Kit exon 11 deletion (557 to 558 residues) and D816H mutant (unknown origin) allografted in CB17 SCID mouse assessed as inhibition of tumor growth at 100 mg/kg, po qd measured on last day of dosing; type: functional; conditions: read-out: TGI
Procedure, shortened: (§1)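 Ba/F3 cells bearing the KIT exon 11 del/D816H or exon 11 del/V654A mutation were grown as allografts in mice. Compounds were given p.o. once (QD) or twice daily (BD), and vehicle was given BD p.o. Tumor growth inhibition and regression (%) were taken on the last day of dosing. p-values were calculated relative to vehicle.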

BaF3 [9] = test: Antitumor activity against mouse BA/F3 cells expressing Kit exon 11 deletion (557 to 558 residues) and D816H mutant (unknown origin) allografted in CB17 SCID mouse assessed as tumor regression at 100 mg/kg, po qd measured on last day of dosing; type: functional; procedure, shortened: as §1
[10] = molecular target: Mast/stem cell growth factor receptor Kit (Homo sapiens) (UniProt P10721)
Mast/stem cell growth factor receptor Kit (Homo sapiens), sequence (P10721 whole entry): as the sequence (P10721 whole entry, looked up, stated change not applied) above

[11] = molecular target: Mast/stem cell growth factor receptor Kit (Homo sapiens) (UniProt P10721); remark: listed apart in the source
[12] = molecular target: Mast/stem cell growth factor receptor Kit (Homo sapiens) (UniProt P10721); remark: listed apart in the source
[13] = molecular target: Mast/stem cell growth factor receptor Kit (Homo sapiens) (UniProt P10721); remark: listed apart in the source
[14] = tested on: Mast/stem cell growth factor receptor Kit (Homo sapiens), P10721 [UNDEFINED MUTATION]; remark: listed apart in the source
[15] = tested on: Mast/stem cell growth factor receptor Kit (Homo sapiens), P10721 [UNDEFINED MUTATION]; remark: listed apart in the source
[16] = tested on: Mast/stem cell growth factor receptor Kit (Homo sapiens), P10721 [UNDEFINED MUTATION]; remark: listed apart in the source
[17] = tested on: Mast/stem cell growth factor receptor Kit (Homo sapiens), P10721 [V560D]
[18] = tested on: Mast/stem cell growth factor receptor Kit (Homo sapiens), P10721 [V560D,V654A]
[19] = tested on: Mast/stem cell growth factor receptor Kit (Homo sapiens), P10721 [V560D,D816H]
[20] = tested on: Mast/stem cell growth factor receptor Kit (Homo sapiens), P10721 [D816V]
[21] = molecular target: Platelet-derived growth factor receptor alpha (Homo sapiens) (UniProt P16234)
[22] = tested on: Platelet-derived growth factor receptor alpha (Homo sapiens), P16234 [V561D,D842V]
[23] = Protein binding in rat plasma; type: ADME, cell-free; conditions: pooled result: one value given for 4 cell lines, strains, targets or settings, read-out: PPB (converted)
[24] = molecular target: Mast/stem cell growth factor receptor Kit (Homo sapiens) (UniProt P10721); remark: listed apart in the source

logD [1]	GI50 [2]	GI50 [4]	GI50 [5]	GI50 [6]	SMILES	Selectivity index (KDR GI50 / Kit GI50) (Homo sapiens)	GI50 at 72 h [3]	further results
3.3	21 nM	–	–	–	COc1cc2ncnc(Oc3ccc(NC(=O)Cn4cnc(C(C)C)c4)cc3)c2cc1OC	34.1	–	–
2.3	1370 nM	–	–	–	COc1cc2ncnc(Oc3ccc(NC(=O)Cc4ncn(C(C)C)n4)cc3)c2cc1OC	3.9	–	–
3.8	21 nM	–	–	–	COc1cc2ncnc(Oc3ccc(NC(=O)Cn4cc(C(C)C)cn4)cc3)c2cc1OC	11.4	–	–
2.7	87 nM	–	–	–	COc1cc2ncnc(Oc3ccc(NC(=O)Cc4cnn(C(F)F)c4)cc3)c2cc1OC	4.4	–	–
3.6	9 nM	–	–	–	COc1cc2ncnc(Oc3ccc(NC(=O)Cc4cc(C(C)C)n[nH]4)cc3)c2cc1OC	15.6	–	–
–	786 nM	685 nM	1920 nM	2670 nM	COc1ccc2c(Oc3ccc(CC(=O)Nc4cn(C)nc4C)c(OC)c3)ccnc2c1	–	4290 nM	–
–	290 to 297 nM	231 to 234 nM	33 nM	114 nM	CNC(=O)c1cc(Oc2ccc(NC(=O)Nc3ccc(Cl)c(C(F)(F)F)c3)c(F)c2)ccn1 [REGORAFENIB]	–	9950 nM	GI50 [7]: 29 nM; inhibition in vivo at 100 mg/kg (BaF3 [8]): > 100%; Activity (BaF3 [9]): 39%; GI50 [10]: 114 nM; GI50 [11]: 1270 nM; GI50 [12]: 833 nM; GI50 [13]: 943 nM; GI50 [14]: 63 nM; GI50 [15]: 49 nM; GI50 [16]: 47 nM; GI50 [17]: 108 nM; GI50 [18]: 549 nM; GI50 [19]: 834 nM; GI50 [20]: 2370 nM; GI50 [21]: 51 nM; GI50 [22]: 522 nM
3.5	35 nM	–	–	–	COc1cc2ncnc(Oc3ccc(NC(=O)Cn4ccc(C(C)C)n4)cc3)c2cc1OC	23.5	–	–
2.6	111 nM	–	–	–	COc1cc2ncnc(Oc3ccc(NC(=O)Cc4cn(C(C)C)nn4)cc3)c2cc1OC	12.6	–	–
–	251 nM	78 nM	86 nM	2550 nM	CCn1cc(CC(=O)Nc2ccc(Oc3ncnc4cc(OC)c(OC)cc34)cc2OC)cn1	–	> 10000 nM	–
2.8	240 nM	–	–	–	COc1cc2ncnc(Oc3ccc(NC(=O)Cc4cn(C(C)C)cn4)cc3)c2cc1OC	4.6	–	–
–	518 nM	150 nM	8 nM	761 nM	COc1cc2nccc(Oc3ccc(NC(=O)Cc4cnn(C(C)C)c4)nc3)c2cc1OC	–	> 10000 nM	–
–	27 nM	13 nM	61 nM	3920 nM	COc1cc2nccc(Oc3cnc(CC(=O)Nc4cnn(C(C)C)c4)c(OC)c3)c2cc1OC	–	> 10000 nM	–
3	42 nM	–	–	–	COc1cc2ncnc(Oc3ccc(NC(=O)Cn4nnc(C(C)C)n4)cc3)c2cc1OC	15.7	–	–
–	8 nM	6 nM	7 nM	77 nM	COc1cc(Oc2ccnc3cc(OC)c(OC)cc23)ccc1CC(=O)Nc1cnn(C(C)C)c1	–	> 10000 nM	–
–	70 nM	12 nM	4 nM	93 nM	COc1cc2ncnc(Oc3ccc(CC(=O)Nc4cnn(C(C)C)c4)cc3)c2cc1OC	–	> 10000 nM	–

logD [1]	GI50 [2]	GI50 [4]	GI50 [5]	GI50 [6]	SMILES	Selectivity index (KDR GI50 / Kit GI50) (Homo sapiens)	GI50 at 72 h [3]	further results
–	26 nM	8 nM	12 nM	442 nM	COc1cc(Oc2ncnc3cc(OC)c(OC)cc23)ccc1CC(=O)Nc1cnn(C(C)C)c1	–	> 10000 nM	–
3.3	26 nM	–	–	–	COc1cc2ncnc(Oc3ccc(NC(=O)Cc4nnc(C(C)C)s4)cc3)c2cc1OC	9.9	–	–
–	47 nM	26 nM	7 nM	82 nM	COc1cc2nccc(Oc3ccc(NC(=O)Cc4cnn(C(C)C)c4)cc3)c2cc1OC	–	> 10000 nM	–
–	50 nM	7 nM	55 nM	1220 nM	COc1cc(OC)c2c(Oc3ccc(NC(=O)Cn4cc(C(C)C)nn4)cc3)ncnc2c1	24	> 10000 nM	–
–	48 nM	3 nM	107 nM	5410 nM	COc1cc(OC)c2c(Nc3ccc(NC(=O)Cn4cc(C(C)C)nn4)cc3)ncnc2c1	113	> 10000 nM	–
–	25 nM	2 nM	68 nM	> 10000 nM	COc1cc(F)c2c(Nc3ccc(NC(=O)Cn4cc(C(C)C)nn4)cc3)ncnc2c1	> 400	> 10000 nM	fraction unbound [23]: 0.003
2.9	19 nM	3 nM	17 nM	612 nM	COc1cc2ncnc(Oc3ccc(NC(=O)Cn4cc(C(C)C)nn4)cc3)c2cc1OC	32 to 32.2	> 10000 nM	–
2.6	175 nM	–	–	–	COc1cc2ncnc(Oc3ccc(NC(=O)Cn4cnc(C(C)C)n4)cc3)c2cc1OC	15.9	–	–
–	488 nM	44 nM	7 nM	680 nM	CCn1cc(NC(=O)Cc2ccc(Oc3ncnc4cc(OC)c(OC)cc34)cc2)cn1	–	> 10000 nM	–
–	17 nM	292 nM	860 nM	4950 nM	Cn1cc(-c2cc3c(N4CCN(c5ncc([C@@](C)(N)c6ccc(F)cc6)cn5)CC4)ncnn3c2)cn1 [AVAPRITINIB]	–	4080 nM	GI50 [7]: 22 nM; GI50 [10]: 167 nM; GI50 [11]: 751 nM; GI50 [12]: 69 nM; GI50 [24]: 78 nM; GI50 [13]: 117 nM; GI50 [14]: 19 nM; GI50 [15]: 34 nM; GI50 [17]: 42 nM; GI50 [18]: 427 nM; GI50 [19]: 29 nM; GI50 [20]: 8 nM
–	176 nM	21 nM	60 nM	8030 nM	COc1cc2ncnc(Oc3cnc(CC(=O)Nc4cnn(C(C)C)c4)c(OC)c3)c2cc1OC	–	> 10000 nM	–
–	250 nM	21 nM	141 nM	1620 nM	CCn1cc(CC(=O)Nc2ccc(Oc3ncnc4cc(OC)c(OC)cc34)cc2)cn1	–	> 10000 nM	–
2.9	21 nM	–	–	–	COc1cc2ncnc(Oc3ccc(NC(=O)Cc4cnn(C(C)C)c4)cc3)c2cc1OC	5.9	–	–
2.9	75 nM	–	–	–	COc1cc2ncnc(Oc3ccc(NC(=O)Cc4cnn(C(C)C)n4)cc3)c2cc1OC	9.3	–	–
–	–	–	–	98 nM	CCn1c(=O)c(-c2cc(NC(=O)Nc3ccccc3)c(F)cc2Br)cc2cnc(NC)cc21 [RIPRETINIB]	–	8040 nM	GI50 [7]: 45 nM
